Reference: ChEMBL document CHEMBL1122126, “Pyrazolo[3,4-d]pyrimidine ribonucleosides as anticoccidials. 2. Synthesis and activity of some nucleosides of 4-(alkylamino)-1H-pyrazolo[3, 4-d]pyrimidines” (1982)
pEC50: −log10 of the molar value. ≈ marks a conversion by molar mass, not a printed value.

Tests used:
Eimeria tenella [1] = experiment: In vitro minimum inhibitory concentration for Eimeria tenella in embryonic chick liver cells; assay type: functional
Procedure, shortened: (§1)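 E. tenella (Weybridge strain) was grown in cultured embryonic chick liver cells. The minimum inhibitory concentration against parasite growth was determined, and toxicity to the host cells was recorded alongside it.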

Gallus gallus [2] = experiment: Compound tested in vivo for anti-coccidial activity which cleared number of chicks from parasite at 400 ppm in the diet; assay type: functional
Procedure, shortened: (§2)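 Week-old chicks were given a simultaneous infection of Eimeria tenella (Weybridge strain) and E. acervulina (Ongar strain). Compound was mixed into the diet at the stated ppm level. Activity against E. acervulina was judged from oocyst production at day 5. Treated-group weight gain was compared with controls.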

L cells [3] = experiment: Concentration that inhibited the growth of Mouse L cells.; assay type: functional; settings: L929, read-out: ED50 (the source's name)
Procedure, shortened: (§3)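 Cloned Detroit 98 cells (human sternal marrow, ATCC CCL 18.1 derivative) or cloned mouse L cells (C3H/AN connective tissue) were grown as monolayers in modified Eagle's medium at 36 °C in a humidified CO2 incubator. Cells were exposed for 70-76 h, and control cultures reached at least two doublings. Total counts were made by electronic counter on replicate cultures. ED50 is the molar concentration giving 50% of control growth, read from a plot.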

Detroit 98 [4] = experiment: Concentration that inhibited the growth of cultured human detroit 98 cells.; assay type: functional; settings: read-out: ED50 (the source's name); procedure, shortened: as §3
Eimeria tenella [5] = experiment: Anti-coccidial activity which cleared number of chicks from parasite; assay type: functional; procedure, shortened: as §2
Gallus gallus [6] = experiment: Compound tested in vivo for anti-coccidial activity which cleared number of chicks from parasite at 400 ppm in the diet; One chick out of five died and contained lesions due to parasite; assay type: functional
Gallus gallus [7] = experiment: Compound tested in vivo for anti-coccidial activity which cleared number of chicks from parasite at 100 ppm in the diet; One chick out of five died and contained lesions due to parasite
L cells [8] = experiment: Concentration that inhibited the growth of Mouse L cells; assay type: functional; settings: L929, read-out: ED50 (the source's name); procedure, shortened: as §3
Detroit 98 [9] = experiment: Concentration that inhibited the growth of cultured human detroit 98 cells; assay type: functional; settings: read-out: ED50 (the source's name); procedure, shortened: as §3
Gallus gallus [10] = organism: Gallus gallus; experiment: In vitro minimum inhibitory concentration for Eimeria tenella in embryonic chick liver cells; Toxic; assay type: functional; procedure, shortened: as §1
Gallus gallus [11] = experiment: Compound tested in vivo for anti-coccidial activity which cleared number of chicks from parasite at 200 p.p.m. in the diet
Gallus gallus [12] = experiment: Compound tested in vivo for anti-coccidial activity which cleared number of chicks from parasite at 400 ppm in the diet; Chicks showed decreased weight gain; assay type: functional; procedure, shortened: as §2
Gallus gallus [13] = organism: Gallus gallus; experiment: In vitro minimum inhibitory concentration for Eimeria tenella in embryonic chick liver cells; Slightly toxic; assay type: functional; procedure, shortened: as §1
Gallus gallus [14] = experiment: Compound tested in vivo for anti-coccidial activity which cleared number of chicks from parasite at 25 p.p.m. in the diet; assay type: functional; procedure, shortened: as §2

SMILES	MIC (Eimeria tenella [1]) [µg/mL]	No. of chicks (Eimeria tenella [5])	also measured
O=c1[nH]cnc2c1cnn2[C@@H]1O[C@H](CO)[C@@H](O)[C@H]1O	20 (≈ 74.6 µM)		No. of chicks (Gallus gallus [2]): 0
OC[C@H]1OC(n2ncc3c(NCc4ccco4)ncnc32)[C@H](O)[C@@H]1O (stereo not given in full)	0.31 (≈ 0.893 µM)		pEC50 (L cells [3]): 5.52; pEC50 (Detroit 98 [4]): 6.52
CNc1ncnc2c1cnn2C1O[C@H](CO)[C@@H](O)[C@H]1O (stereo not given in full)	0.31 (≈ 1.1 µM)	0	
NNc1ncnc2c1cnn2C1O[C@H](CO)[C@@H](O)[C@H]1O (stereo not given in full)	5 (≈ 17.7 µM)		pEC50 (L cells [3]): 4.00; pEC50 (Detroit 98 [4]): 4.70; No. of chicks (Gallus gallus [6]): 0
CCCCCCCCNc1ncnc2c1cnn2C1O[C@H](CO)[C@@H](O)[C@H]1O (stereo not given in full)	5 (≈ 13.2 µM)		No. of chicks (Gallus gallus [7]): 0
O=C(Nc1ncnc2c1cnn2C1O[C@H](CO)[C@@H](O)[C@H]1O)c1ccccc1 (stereo not given in full)		0	pEC50 (L cells [8]): < 4.00; pEC50 (Detroit 98 [9]): < 4.00; MIC (Gallus gallus [10]): 5 µg/mL (≈ 13.5 µM)
OC[C@H]1OC(n2ncc3c(NCc4ccccc4)ncnc32)[C@H](O)[C@@H]1O (stereo not given in full)	0.31 (≈ 0.867 µM)	0	
CCCCCCN(CCCCCC)c1ncnc2c1cnn2C1O[C@H](CO)[C@@H](O)[C@H]1O (stereo not given in full)	> 20	1	pEC50 (L cells [3]): 4.30; pEC50 (Detroit 98 [4]): 4.30
CCCCN(CC)c1ncnc2c1cnn2C1O[C@H](CO)[C@@H](O)[C@H]1O (stereo not given in full)	5 (≈ 14.2 µM)	0	
CN(C)c1ncnc2c1cnn2C1O[C@H](CO)[C@@H](O)[C@H]1O (stereo not given in full)	5 (≈ 16.9 µM)		No. of chicks (Gallus gallus [11]): 2
CCN(CC)c1ncnc2c1cnn2C1O[C@H](CO)[C@@H](O)[C@H]1O (stereo not given in full)	5 (≈ 15.5 µM)		No. of chicks (Gallus gallus [12]): 1
CCCCCCNc1ncnc2c1cnn2C1O[C@H](CO)[C@@H](O)[C@H]1O (stereo not given in full)	1.25 (≈ 3.56 µM)	0	
OC[C@H]1OC(n2ncc3c(N4CCOCC4)ncnc32)[C@H](O)[C@@H]1O (stereo not given in full)			No. of chicks (Gallus gallus [2]): 0; MIC (Gallus gallus [13]): 20 µg/mL (≈ 59.3 µM)
CC(C)=CCNc1ncnc2c1cnn2C1O[C@H](CO)[C@@H](O)[C@H]1O (stereo not given in full)	5 (≈ 14.9 µM)	0	pEC50 (L cells [3]): < 4.00; pEC50 (Detroit 98 [4]): 5.82; No. of chicks (Gallus gallus [14]): 0
CCNc1ncnc2c1cnn2C1O[C@H](CO)[C@@H](O)[C@H]1O (stereo not given in full)	5 (≈ 16.9 µM)		No. of chicks (Gallus gallus [2]): 1
OC[C@H]1OC(n2ncc3c(NC4CCCC4)ncnc32)[C@H](O)[C@@H]1O (stereo not given in full)	0.31 (≈ 0.924 µM)	5	
CCCCNc1ncnc2c1cnn2C1O[C@H](CO)[C@@H](O)[C@H]1O (stereo not given in full)	1.25 (≈ 3.87 µM)	0	
OC[C@H]1OC(n2ncc3c(NCCc4ccccc4)ncnc32)[C@H](O)[C@@H]1O (stereo not given in full)	5 (≈ 13.5 µM)		No. of chicks (Gallus gallus [7]): 0
Nc1ncnc2c1ncn2[C@@H]1O[C@H](CO)[C@@H](O)[C@H]1O [ADENOSINE]		0	pEC50 (L cells [3]): 6.52; pEC50 (Detroit 98 [4]): 7.10; MIC (Gallus gallus [10]): 20 µg/mL (≈ 74.8 µM)
